For orientation: inhibition means the drop in the measured response relative to a control, in per cent. For orientation: Ki means the dissociation constant of the complex between target and ligand, obtained from inhibition or displacement.

Active and inactive are the calls of the source. The rule behind the calls is not given here.

A short description of assay [1]: Inhibition of aminoglycoside 6'-N-acetyltransferase Ib (unknown origin)-mediated acetylation expressed in Escherichia coli using kanamycin A and acetyl CoA as substrate at 100 uM preincubated for 10 mins followed by enzyme addition by spectrophotometric analysis relative to control. In short, it runs like this: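 Enzyme: thioredoxin-fused AAC(6′)-Ib, arabinose-induced in E. coli, partially purified by DEAE ion exchange. Reaction: 20 mM Tris pH 7.5, 0.2 mM DTNB, 50 μM acetyl CoA, 18 μM kanamycin A, compound at 100 μM in 10% DMSO. Mix held 10 min at room temperature before enzyme added. CoA–SH release read at 412 nm. Percent inhibition from initial velocities versus no-compound reactions; mean of three experiments.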

A short description of assay [2]: Inhibition of aminoglycoside 6'-N-acetyltransferase Ib (unknown origin)-mediated acetylation expressed in Escherichia coli using 5 to 72 uM acetyl CoA and 25 uM kanamycin A as substrate preincubated for 10 mins followed by enzyme addition by spectrophotometric analysis. In short, it runs like this:
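Enzyme partially purified on DEAE from arabinose-induced E. coli, in 20 mM Tris pH 7.5 with 0.2 mM DTNB and 10% DMSO. Inhibitor at a range of concentrations, acetyl CoA 5–72 μM, kanamycin A 25 μM. 10 min room-temperature preincubation before enzyme. CoA-SH release read at 412 nm. Ki from initial velocities by nonlinear regression, in triplicate.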

A short description of assay [3]: Inhibition of aminoglycoside 6'-N-acetyltransferase Ib (unknown origin)-mediated acetylation expressed in Escherichia coli using 3 to 18 uM kanamycin A and 100 uM acetyl CoA as substrate preincubated for 10 mins followed by enzyme addition by spectrophotometric analysis. The procedure, abridged: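 Enzyme partially purified on DEAE from arabinose-induced E. coli, in 20 mM Tris pH 7.5 with 0.2 mM DTNB and 10% DMSO. Inhibitor at a range of concentrations, kanamycin A 3–18 μM, acetyl CoA 100 μM. 10 min room-temperature preincubation before enzyme. CoA-SH release read at 412 nm. Ki from initial velocities by nonlinear regression, in triplicate.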

The nature of assay [4]: Inhibition of aminoglycoside 6'-N-acetyltransferase Ib (unknown origin)-mediated acetylation expressed in Escherichia coli using kanamycin A and acetyl CoA as substrate at 100 uM preincubated for 10 mins followed by enzyme addition by spectrophotometric analysis in presence of Triton X-100. In short, it runs like this:
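Compound at 100 μM in 10% DMSO, with 20 mM Tris pH 7.5, 0.2 mM DTNB, 50 μM acetyl CoA, 18 μM kanamycin A and 0.01% Triton X-100. Preincubated 10 min at room temperature, then partially purified enzyme added. Absorbance at 412 nm gave initial velocities. Percent inhibition taken against compound-free reactions, mean of three experiments.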

Assay [5] can be described thus: Competitive inhibition of aminoglycoside 6'-N-acetyltransferase Ib (unknown origin) expressed in Escherichia coli using kanamycin A as substrate by Lineweaver-Burk plot analysis in presence of acetyl CoA. In short, it runs like this:
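Partially purified His-Patch thioredoxin-fused enzyme from E. coli (pBAD102, arabinose-induced), in 20 mM Tris pH 7.5 with 0.2 mM DTNB. Kanamycin A varied 3–18 μM with acetyl CoA fixed at 100 μM, at several inhibitor concentrations. Mix held 10 min at room temperature before enzyme. Initial rates followed at 412 nm, mode assigned from Lineweaver-Burk plots, in triplicate.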

The nature of assay [6]: Non-competitive inhibition of aminoglycoside 6'-N-acetyltransferase Ib (unknown origin) expressed in Escherichia coli using acetyl CoA as substrate by Lineweaver-Burk plot analysis in presence of kanamycin A. The procedure, abridged:
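Partially purified His-Patch thioredoxin-fused enzyme from E. coli (pBAD102, arabinose-induced), in 20 mM Tris pH 7.5 with 0.2 mM DTNB. Acetyl CoA varied 5–72 μM with kanamycin A fixed at 25 μM, at several inhibitor concentrations. Mix held 10 min at room temperature before enzyme. Initial rates followed at 412 nm, mode assigned from Lineweaver-Burk plots, in triplicate.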

For `CCc1ccc(N2C(=O)NC(=O)/C(=C\c3ccccc3OCc3ccc(C(=O)O)cc3)C2=O)cc1`, in assay [1], the inhibition came out at 30%. Moreover, the inhibition constant (Ki) in assay [2] stood at 181 µM; in assay [3], 139 µM.
On the same counts, the results for `O=C1NC(=O)N(c2ccccc2)C(=O)/C1=C\c1ccco1` are 65%, 16 µM and 15 µM.
As for `O=C1/C(=C/c2ccco2)C(=O)N(c2ccc(Br)cc2)C(=S)N1c1ccccc1`, the inhibition result in assay [4] is “inactive”.
`Cc1cccc(N2C(=O)/C(=C/c3ccc(OCc4cccc(C(=O)O)c4)cc3)C(=O)NC2=S)c1` returned an inhibition in assay [1] of 33%. Further, the results for the Ki in assay [2] and in assay [3] were 97 µM and 84 µM, respectively.
In turn, `O=C1NC(=O)N(c2ccc(Cl)cc2)C(=O)/C1=C\c1ccco1` came in with an inhibition in assay [1] of 60%. Moreover, the Ki in assay [2] is 74 µM; in assay [3], 33 µM.
On the same counts, the results for `O=C1NC(=O)N(c2ccc(O)cc2)C(=O)/C1=C/c1ccccc1OCc1ccc(C(=O)O)cc1` are 30%, 292 µM and 129 µM.
Regarding `O=C(O)c1ccccc1-c1ccc(C=C2C(=O)N(c3ccccc3)C(=S)N(c3ccccc3)C2=O)o1`, the Ki stood at 12 µM in assay [5] and 35 µM in assay [6]. For the same molecule, the inhibition in assay [1] came to 52%.
For `Cc1ccc(N2C(=O)NC(=O)/C(=C\c3ccccc3OCc3ccc(C(=O)O)cc3)C2=O)cc1C`, the inhibition in assay [1] turned out to be 27%. The values for the Ki in assay [2] and in assay [3] were 297 µM and 155 µM, respectively.
The matching figures for `Cc1ccc(N2C(=O)NC(=O)/C(=C\c3ccccc3OCc3ccc(C(=O)O)cc3)C2=O)cc1`: 30%, 258 µM and 157 µM.
For `Cc1cccc(N2C(=O)/C(=C/c3ccccc3OCc3ccc(C(=O)O)cc3)C(=O)NC2=S)c1`, the Ki in assay [5] was 141 µM; in assay [6] it was 267 µM. In assay [1], this molecule yielded an inhibition of 27%.

The values are drawn from ChEMBL document CHEMBL2429829, “Inhibitors of the aminoglycoside 6'-N-acetyltransferase type Ib [AAC(6')-Ib] identified by in silico molecular docking” (Bioorg Med Chem Lett, 2013).
